Data from ChEMBL document CHEMBL1150419, “Structure-activity relationships of a peptide inhibitor of the human FcRn:human IgG interaction” (Bioorg Med Chem, 2008).

How the values were obtained:
[1] = target: T1, IgG receptor FcRn large subunit p51 (Homo sapiens, UniProt P55899); assay: Inhibition of human IgG binding to soluble human FcRn by ELISA
Method in brief: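 Biotinylated soluble human FcRn immobilized on neutravidin plates, incubated with hIgG (3 nM, constant) and peptide at varying concentrations for 2 h at 37 °C. After washing, bound hIgG detected with peroxidase-conjugated hIgG-specific Fab fragments.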

[2] = target: T1, IgG receptor FcRn large subunit p51; assay: Binding affinity to human FcRn at pH 6 by surface plasmon resonance assay
Method in brief: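 Soluble human FcRn coupled to the dextran surface of a CM5 chip; peptide dilutions flowed over the chip. The equilibrium response at each dilution was plotted against concentration and fitted to a steady-state affinity model to give Kd.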

T1 sequence (P55899 whole entry, the tested form may be a part): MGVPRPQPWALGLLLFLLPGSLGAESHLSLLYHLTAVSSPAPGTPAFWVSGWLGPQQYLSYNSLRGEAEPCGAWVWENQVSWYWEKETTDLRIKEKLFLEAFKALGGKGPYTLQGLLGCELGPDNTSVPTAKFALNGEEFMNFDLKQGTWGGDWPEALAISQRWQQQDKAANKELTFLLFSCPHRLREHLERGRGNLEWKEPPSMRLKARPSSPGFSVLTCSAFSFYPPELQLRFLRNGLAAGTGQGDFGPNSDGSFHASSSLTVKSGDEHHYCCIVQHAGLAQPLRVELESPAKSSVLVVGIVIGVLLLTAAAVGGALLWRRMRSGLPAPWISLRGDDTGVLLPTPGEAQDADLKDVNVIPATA

CC(C)C[C@H](NC(=O)[C@@H](C)NC(=O)[C@@H](C)NC(=O)[C@H](Cc1ccccc1)NC(=O)[C@H](Cc1cnc[nH]1)NC(=O)CNC(=O)[C@@H](NC(=O)[C@H](CS)NC(=O)[C@H](Cc1ccccc1)NC(=O)[C@H](CCCN=C(N)N)NC(=O)[C@@H](N)CCC(N)=O)[C@@H](C)O)C(=O)N[C@@H](Cc1ccc(O)cc1)C(=O)N1CCC[C@H]1C(=O)N[C@@H](CS)C(=O)N[C@@H](CC(N)=O)C(=O)NCC(=O)N1CCC[C@H]1C(=O)O
IC50 [1]: 69 µM | Kd [2]: 22 µM

CC(C)C[C@H](NC(=O)CNC(=O)CNC(=O)[C@H](Cc1ccccc1)NC(=O)[C@H](Cc1cnc[nH]1)NC(=O)[C@@H](C)NC(=O)[C@@H](NC(=O)[C@H](CS)NC(=O)[C@H](Cc1ccccc1)NC(=O)[C@H](CCCN=C(N)N)NC(=O)[C@@H](N)CCC(N)=O)[C@@H](C)O)C(=O)N[C@@H](Cc1ccc(O)cc1)C(=O)N1CCC[C@H]1C(=O)N[C@@H](CS)C(=O)N[C@@H](CC(N)=O)C(=O)NCC(=O)N1CCC[C@H]1C(=O)O
IC50 [1]: > 125 µM | Kd [2]: > 250 µM

CC(C)C[C@H](NC(=O)CNC(=O)CNC(=O)[C@H](Cc1ccccc1)NC(=O)[C@H](C)NC(=O)CNC(=O)[C@@H](NC(=O)[C@H](CS)NC(=O)[C@H](Cc1ccccc1)NC(=O)[C@H](CCCNC(=N)N)NC(=O)[C@@H](N)CCC(N)=O)[C@@H](C)O)C(=O)N[C@@H](Cc1ccc(O)cc1)C(=O)N1CCC[C@H]1C(=O)N[C@@H](CS)C(=O)N[C@@H](CC(N)=O)C(=O)NCC(=O)N1CCC[C@H]1C(=O)O
IC50 [1]: > 125 µM | Kd [2]: > 250 µM

CC(C)C[C@H](NC(=O)CNC(=O)CNC(=O)[C@H](Cc1ccccc1)NC(=O)[C@H](Cc1cnc[nH]1)NC(=O)CNC(=O)[C@@H](NC(=O)[C@H](CCN)NC(=O)[C@H](Cc1ccccc1)NC(=O)[C@H](CCCN=C(N)N)NC(=O)[C@@H](N)CCC(N)=O)[C@@H](C)O)C(=O)N[C@@H](Cc1ccc(O)cc1)C(=O)N1CCC[C@H]1C(=O)N[C@@H](CC(=O)O)C(=O)N[C@@H](CC(N)=O)C(=O)NCC(=O)N1CCC[C@H]1C(=O)O
Kd [2]: 8.4 µM

CC(C)C[C@@H](C(=O)N[C@@H](Cc1ccc(O)cc1)C(=O)N1CCC[C@H]1C(=O)N[C@@H](CS)C(=O)N[C@@H](CC(N)=O)C(=O)NCC(=O)N1CCC[C@H]1C(=O)O)N(C)C(=O)CNC(=O)[C@@H](C)NC(=O)[C@H](Cc1ccccc1)NC(=O)[C@H](Cc1cnc[nH]1)NC(=O)CNC(=O)[C@@H](NC(=O)[C@@H](NC(=O)[C@H](Cc1ccccc1)NC(=O)[C@H](CCCNC(=N)N)NC(=O)[C@@H](N)CCC(N)=O)C(C)(C)S)[C@@H](C)O
IC50 [1]: 3.2 µM | Kd [2]: 0.23 µM

CC(C)C[C@H](NC(=O)CN(C)C(=O)CNC(=O)[C@H](Cc1ccccc1)NC(=O)[C@H](Cc1cnc[nH]1)NC(=O)CNC(=O)[C@@H](NC(=O)[C@@H](NC(=O)[C@H](Cc1ccccc1)NC(=O)[C@@H](N)CCCNC(=N)N)C(C)(C)S)[C@@H](C)O)C(=O)N[C@@H](Cc1ccc(O)cc1)C(=O)N1CCC[C@H]1C(=O)N[C@@H](CS)C(=O)O
IC50 [1]: 1 µM | Kd [2]: 0.058 µM

CC(C)C[C@@H](C(=O)N[C@@H](Cc1ccc(O)cc1)C(=O)N1CCC[C@H]1C(=O)N[C@@H](CS)C(=O)O)N(C)C(=O)CNC(=O)CNC(=O)[C@H](Cc1ccccc1)NC(=O)[C@H](Cc1cnc[nH]1)NC(=O)CNC(=O)[C@@H](NC(=O)[C@@H](NC(=O)[C@H](Cc1ccccc1)NC(=O)[C@@H](N)CCCN=C(N)N)C(C)(C)S)[C@@H](C)O
IC50 [1]: 2.1 µM | Kd [2]: 0.059 µM

CC(C)C[C@H](NC(=O)[C@H]1CSC2C[C@@H](NC(=O)[C@H](Cc3ccccc3)NC(=O)[C@H](Cc3cnc[nH]3)NC(=O)CNC(=O)[C@@H](NC(=O)[C@H](NC(=O)[C@H](Cc3ccccc3)NC(=O)[C@@H](N)CCCNC(=N)N)C(C)(C)S)[C@@H](C)O)C(=O)N21)C(=O)N[C@@H](Cc1ccc(O)cc1)C(=O)N1CCC[C@H]1C(=O)N[C@@H](CS)C(=O)O (stereo partly drawn)
Kd [2]: 0.99 µM

CC(C)C[C@H](NC(=O)CNC(=O)[C@H](C)NC(=O)[C@H](Cc1ccccc1)NC(=O)[C@H](Cc1cnc[nH]1)NC(=O)CNC(=O)[C@@H](NC(=O)[C@H](CS)NC(=O)[C@H](Cc1ccccc1)NC(=O)[C@H](CCCNC(=N)N)NC(=O)[C@@H](N)CCC(N)=O)[C@@H](C)O)C(=O)N[C@@H](Cc1ccc(O)cc1)C(=O)N1CCC[C@H]1C(=O)N[C@@H](CS)C(=O)N[C@@H](CC(N)=O)C(=O)NCC(=O)N1CCC[C@H]1C(=O)O
IC50 [1]: > 125 µM | Kd [2]: 230 µM

CC(C)C[C@H](NC(=O)CNC(=O)CNC(=O)[C@H](Cc1ccccc1)NC(=O)[C@H](Cc1cnc[nH]1)NC(=O)CNC(=O)[C@@H](NC(=O)[C@H](CS)NC(=O)[C@H](Cc1ccccc1)NC(=O)[C@@H](N)CCCN=C(N)N)[C@@H](C)O)C(=O)N[C@@H](Cc1ccc(O)cc1)C(=O)N1CCC[C@H]1C(=O)N[C@@H](CS)C(=O)O
IC50 [1]: 87 µM | Kd [2]: 10 µM

CC(C)C[C@H](NC(=O)CNC(=O)CNC(=O)[C@H](Cc1ccccc1)NC(=O)[C@H](Cc1cnc[nH]1)NC(=O)CNC(=O)[C@@H](NC(=O)[C@H](CS)NC(=O)[C@H](Cc1ccccc1)NC(=O)[C@H](CCCNC(=N)N)NC(=O)[C@@H](N)CCC(N)=O)[C@@H](C)O)C(=O)N[C@@H](Cc1ccc(O)cc1)C(=O)N1CCC[C@H]1C(=O)N[C@@H](CS)C(=O)N[C@@H](CC(N)=O)C(=O)NCC(=O)N1CCC[C@H]1C(=O)O
IC50 [1]: 40 µM | Kd [2]: 5.1 µM

CC(C)C[C@@H](C(=O)N[C@@H](Cc1ccc(O)cc1)C(=O)N1CCC[C@H]1C(=O)N[C@@H](CS)C(=O)N[C@@H](CC(N)=O)C(=O)NCC(=O)N1CCC[C@H]1C(=O)O)N(C)C(=O)CNC(=O)[C@@H](Cc1ccccc1)NC(=O)[C@H](Cc1ccccc1)NC(=O)[C@H](Cc1cnc[nH]1)NC(=O)CNC(=O)[C@@H](NC(=O)[C@@H](NC(=O)[C@H](Cc1ccccc1)NC(=O)[C@H](CCCNC(=N)N)NC(=O)[C@@H](N)CCC(N)=O)C(C)(C)S)[C@@H](C)O
IC50 [1]: 1.3 µM | Kd [2]: 0.24 µM

CC(C)C[C@H](NC(=O)CNC(=O)CNC(=O)[C@H](Cc1ccccc1)NC(=O)[C@H](Cc1cnc[nH]1)NC(=O)CNC(=O)[C@@H](NC(=O)[C@H](CS)NC(=O)[C@H](Cc1ccccc1)NC(=O)[C@H](CCCN=C(N)N)NC(=O)[C@@H](N)CCC(N)=O)[C@@H](C)O)C(=O)N[C@@H](Cc1ccc(O)cc1)C(=O)N1CCC[C@H]1C(=O)N[C@H](CCS)C(=O)N[C@@H](CC(N)=O)C(=O)NCC(=O)N1CCC[C@H]1C(=O)O
IC50 [1]: 21 µM | Kd [2]: 3.9 µM

CC(C)C[C@H](NC(=O)CNC(=O)CNC(=O)[C@H](Cc1ccccc1)NC(=O)[C@H](Cc1cnc[nH]1)NC(=O)CNC(=O)[C@@H](NC(=O)[C@H](CS)NC(=O)[C@H](Cc1ccccc1)NC(=O)[C@H](C)NC(=O)[C@@H](N)CCC(N)=O)[C@@H](C)O)C(=O)N[C@@H](Cc1ccc(O)cc1)C(=O)N1CCC[C@H]1C(=O)N[C@@H](CS)C(=O)N[C@@H](CC(N)=O)C(=O)NCC(=O)N1CCC[C@H]1C(=O)O
IC50 [1]: 23 µM | Kd [2]: 7.7 µM

CC(C)C[C@H](NC(=O)CNC(=O)CNC(=O)[C@H](Cc1ccccc1)NC(=O)[C@H](Cc1cnc[nH]1)NC(=O)CNC(=O)[C@@H](NC(=O)[C@@H](NC(=O)[C@H](Cc1ccccc1)NC(=O)[C@H](CCCN=C(N)N)NC(=O)[C@@H](N)CCC(N)=O)C(C)(C)S)[C@@H](C)O)C(=O)N[C@@H](Cc1ccc(O)cc1)C(=O)N1CCC[C@H]1C(=O)N[C@H](C(=O)N[C@@H](CC(N)=O)C(=O)NCC(=O)N1CCC[C@H]1C(=O)O)C(C)(C)S
IC50 [1]: 2 µM | Kd [2]: 0.37 µM

CC(C)C[C@H](NC(=O)CNC(=O)CNC(=O)[C@H](Cc1ccccc1)NC(=O)[C@H](Cc1cnc[nH]1)NC(=O)[C@H](C)NC(=O)[C@@H](NC(=O)[C@H](CS)NC(=O)[C@H](Cc1ccccc1)NC(=O)[C@H](CCCNC(=N)N)NC(=O)[C@@H](N)CCC(N)=O)[C@@H](C)O)C(=O)N[C@@H](Cc1ccc(O)cc1)C(=O)N1CCC[C@H]1C(=O)N[C@@H](CS)C(=O)N[C@@H](CC(N)=O)C(=O)NCC(=O)N1CCC[C@H]1C(=O)O
IC50 [1]: > 125 µM | Kd [2]: > 250 µM

CC(C)C[C@H](NC(=O)[C@@H]1CCCN1C(=O)[C@H]1CCCN1C(=O)[C@H](Cc1ccccc1)NC(=O)[C@H](Cc1cnc[nH]1)NC(=O)CNC(=O)[C@@H](NC(=O)[C@@H](NC(=O)[C@H](Cc1ccccc1)NC(=O)[C@H](CCCN=C(N)N)NC(=O)[C@@H](N)CCC(N)=O)C(C)(C)S)[C@@H](C)O)C(=O)N[C@@H](Cc1ccc(O)cc1)C(=O)N1CCC[C@H]1C(=O)N[C@@H](CS)C(=O)N[C@@H](CC(N)=O)C(=O)NCC(=O)N1CCC[C@H]1C(=O)O
IC50 [1]: > 250 µM | Kd [2]: > 100 µM

CC(C)C[C@H](NC(=O)CNC(=O)CNC(=O)[C@H](Cc1ccccc1)NC(=O)[C@H](Cc1cnc[nH]1)NC(=O)CNC(=O)[C@@H](NC(=O)[C@H](CS)NC(=O)[C@H](Cc1ccccc1)NC(=O)[C@H](CCCN=C(N)N)NC(=O)[C@@H](N)CCC(N)=O)[C@@H](C)O)C(=O)N[C@@H](Cc1ccc(O)cc1)C(=O)N1CCC[C@H]1C(=O)N[C@@H](CS)C(=O)N[C@@H](C)C(=O)NCC(=O)N1CCC[C@H]1C(=O)O
IC50 [1]: 30 µM | Kd [2]: 8 µM

CC(C)C[C@@H](C(=O)N[C@@H](Cc1ccc(O)cc1)C(=O)N1CCC[C@H]1C(=O)N[C@@H](CS)C(=O)N[C@@H](CC(N)=O)C(=O)NCC(=O)N1CCC[C@H]1C(=O)O)N(C)C(=O)CNC(=O)CNC(=O)[C@H](Cc1ccccc1)NC(=O)[C@H](Cc1cnc[nH]1)NC(=O)CNC(=O)[C@@H](NC(=O)[C@@H](NC(=O)[C@H](Cc1ccccc1)NC(=O)[C@H](CCCN=C(N)N)NC(=O)[C@@H](N)CCC(N)=O)C(C)(C)S)[C@@H](C)O
IC50 [1]: 1.6 µM | Kd [2]: 0.086 µM

CC(C)C[C@H](NC(=O)CNC(=O)CNC(=O)[C@H](Cc1ccccc1)NC(=O)[C@H](Cc1cnc[nH]1)NC(=O)CNC(=O)[C@@H](NC(=O)[C@H](CS)NC(=O)[C@@H](N)Cc1ccccc1)[C@@H](C)O)C(=O)N[C@@H](Cc1ccc(O)cc1)C(=O)N1CCC[C@H]1C(=O)N[C@@H](CS)C(=O)N[C@@H](CC(N)=O)C(=O)NCC(=O)N1CCC[C@H]1C(=O)O
IC50 [1]: 67 µM | Kd [2]: 11 µM
